According to ChEMBL document CHEMBL4052683, “The discovery of benzoxazine sulfonamide inhibitors of NaV1.7: Tools that bridge efficacy and target engagement” (Bioorg Med Chem Lett, 2017):

Experiments:
[1] = molecular target: Sodium channel protein type 9 subunit alpha (Rattus norvegicus, UniProt O08562); assay: Inhibition of rat NaV1.7 by cell based whole cell voltage clamp method
Summary of the method: (§1)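 PatchXpress electrophysiology was run with a protocol giving about 20% channel inactivation. At least four concentrations at half-log spacing were applied one at a time, with washout, current recovery and holding voltage reset between each. Data were pooled from at least 10 cells, with 2–3 points per concentration, and fitted with a 4-parameter Hill curve to give one IC50.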

[2] = Inhibition of cynomolgus monkey NaV1.7 by whole cell voltage clamp method; conditions: Macaca fascicularis; summary of the method: as §1
[3] = molecular target: Sodium channel protein type 9 subunit alpha (Mus musculus, UniProt Q62205); assay: Inhibition of mouse NaV1.7 by whole cell voltage clamp method; summary of the method: as §1
[4] = Clearance in pooled rat liver microsomes at 1 uM in presence of NADPH by LC-MS/MS method; format: ADME, microsome; conditions: read-out: CLH
[5] = Apparent permeability in MDCK vector control cells at 5 uM; conditions: dog
[6] = Clearance in pooled human liver microsomes at 1 uM in presence of NADPH by LC-MS/MS method; format: ADME, microsome; conditions: read-out: CLH
Homo sapiens = species on record: Homo sapiens; assay: Selectivity index, ratio of IC50 for human NaV1.5 expressed in […] cells to IC50 for human NaV1.7 expressed in HEK293 cells; format: cell-based
Rattus norvegicus = assay: Unbound clearance in rat at 0.5 mg/kg, iv by LC-MS/MS method; format: ADME, organism-based; conditions: in vivo
Summary of the method: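 Male rats given 0.5 mg/kg intravenously as a solution in DMSO. Unbound clearance was calculated as rat clearance divided by unbound fraction, with unbound fraction determined by equilibrium dialysis.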

[7] = Dissociation constant, pKa of the compound; format: physicochemical
[8] = molecular target: Sodium channel protein type 5 subunit alpha (Homo sapiens, UniProt Q14524); assay: Inhibition of human NaV1.5 expressed in […] cells at holding potential of -125 mV with test potentials to -10 mV by whole cell voltage clamp method; format: cell-based
[9] = Clearance in rat at 0.5 mg/kg, iv by LC-MS/MS method; format: ADME, organism-based; conditions: in vivo
Summary of the method: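 Male rats got 0.5 mg/kg IV as a DMSO solution. Unbound clearance was taken as rat clearance divided by the unbound fraction from equilibrium dialysis.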

[10] = molecular target: T1, Sodium channel protein type 9 subunit alpha (Homo sapiens, UniProt Q15858); assay: Inhibition of human NaV1.7 expressed in HEK293 cells at holding potential of -125 mV with test potentials to -10 mV by whole cell voltage clamp method; format: cell-based
T1 sequence (Q15858 whole entry): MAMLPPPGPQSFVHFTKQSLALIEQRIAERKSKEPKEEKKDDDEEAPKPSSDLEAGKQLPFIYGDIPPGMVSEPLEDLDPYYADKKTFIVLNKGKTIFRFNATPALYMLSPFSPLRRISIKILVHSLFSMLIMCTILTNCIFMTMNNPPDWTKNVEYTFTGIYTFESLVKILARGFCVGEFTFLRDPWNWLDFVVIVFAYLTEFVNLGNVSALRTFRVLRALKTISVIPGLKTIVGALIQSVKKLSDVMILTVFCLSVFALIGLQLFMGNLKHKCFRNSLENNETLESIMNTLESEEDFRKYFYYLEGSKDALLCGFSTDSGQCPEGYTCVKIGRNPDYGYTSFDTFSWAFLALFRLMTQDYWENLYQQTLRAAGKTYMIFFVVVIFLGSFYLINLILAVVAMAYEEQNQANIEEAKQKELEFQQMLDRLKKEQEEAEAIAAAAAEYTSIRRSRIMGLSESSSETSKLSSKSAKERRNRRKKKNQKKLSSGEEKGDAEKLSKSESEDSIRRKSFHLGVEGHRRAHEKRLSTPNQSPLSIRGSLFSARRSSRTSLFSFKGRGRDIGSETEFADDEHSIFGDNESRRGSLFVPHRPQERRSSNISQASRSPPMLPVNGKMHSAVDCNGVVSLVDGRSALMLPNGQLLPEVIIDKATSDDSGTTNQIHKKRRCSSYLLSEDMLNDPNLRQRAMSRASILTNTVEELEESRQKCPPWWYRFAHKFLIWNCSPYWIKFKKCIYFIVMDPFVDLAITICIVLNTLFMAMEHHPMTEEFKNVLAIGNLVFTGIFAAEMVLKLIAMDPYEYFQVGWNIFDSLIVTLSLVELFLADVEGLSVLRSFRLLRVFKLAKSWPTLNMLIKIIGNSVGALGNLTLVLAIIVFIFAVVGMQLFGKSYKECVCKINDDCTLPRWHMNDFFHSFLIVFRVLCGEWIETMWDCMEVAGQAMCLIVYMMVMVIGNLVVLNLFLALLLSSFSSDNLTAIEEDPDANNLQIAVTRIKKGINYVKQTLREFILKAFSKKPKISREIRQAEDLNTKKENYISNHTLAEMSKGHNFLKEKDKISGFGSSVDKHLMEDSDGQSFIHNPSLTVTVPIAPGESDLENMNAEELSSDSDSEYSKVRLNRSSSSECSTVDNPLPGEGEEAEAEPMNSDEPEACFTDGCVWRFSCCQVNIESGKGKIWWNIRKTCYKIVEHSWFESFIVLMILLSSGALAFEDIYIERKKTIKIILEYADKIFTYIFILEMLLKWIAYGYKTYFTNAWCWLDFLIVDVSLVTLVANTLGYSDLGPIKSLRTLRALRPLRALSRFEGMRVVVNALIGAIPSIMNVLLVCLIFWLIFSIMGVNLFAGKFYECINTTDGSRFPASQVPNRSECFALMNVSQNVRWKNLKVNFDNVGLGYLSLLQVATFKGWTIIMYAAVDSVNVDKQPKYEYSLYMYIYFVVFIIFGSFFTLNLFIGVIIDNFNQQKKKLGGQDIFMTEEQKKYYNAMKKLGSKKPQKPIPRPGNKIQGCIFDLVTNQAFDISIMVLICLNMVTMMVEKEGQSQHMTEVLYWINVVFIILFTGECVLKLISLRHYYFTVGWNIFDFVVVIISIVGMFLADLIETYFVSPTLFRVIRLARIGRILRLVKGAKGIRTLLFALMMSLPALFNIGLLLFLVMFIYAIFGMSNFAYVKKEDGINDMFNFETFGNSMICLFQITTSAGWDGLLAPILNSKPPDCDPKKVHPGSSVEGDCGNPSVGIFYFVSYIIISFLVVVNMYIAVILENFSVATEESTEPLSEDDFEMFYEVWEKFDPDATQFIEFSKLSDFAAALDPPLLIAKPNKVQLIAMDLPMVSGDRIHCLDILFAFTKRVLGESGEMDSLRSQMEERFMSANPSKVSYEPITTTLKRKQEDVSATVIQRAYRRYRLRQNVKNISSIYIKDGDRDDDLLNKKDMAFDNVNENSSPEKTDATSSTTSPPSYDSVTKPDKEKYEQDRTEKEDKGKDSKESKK

[11] = molecular target: T1, Sodium channel protein type 9 subunit alpha; assay: Displacement of (P)-1-(30-chloro-2-fluoro-5,50-dimethoxy-[1,10biphenyl]-4-yl)-N-(isoxazol-3-yl)-2-oxo-1,2-dihydroquinoline-6-sulfonamide[50-methoxy-C3H3] from human NaV1.7 expressed in HEK293 cell membranes incubated for 1 hr by beta counting method
Summary of the method: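 Human NaV1.7 radioligand displacement using the tritiated 5'-methoxy-labelled dihydroquinoline sulfonamide ligand, which binds the VSDIV pocket.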

Sequence of Sodium channel protein type 9 subunit alpha (Rattus norvegicus, UniProt O08562) (O08562 whole entry): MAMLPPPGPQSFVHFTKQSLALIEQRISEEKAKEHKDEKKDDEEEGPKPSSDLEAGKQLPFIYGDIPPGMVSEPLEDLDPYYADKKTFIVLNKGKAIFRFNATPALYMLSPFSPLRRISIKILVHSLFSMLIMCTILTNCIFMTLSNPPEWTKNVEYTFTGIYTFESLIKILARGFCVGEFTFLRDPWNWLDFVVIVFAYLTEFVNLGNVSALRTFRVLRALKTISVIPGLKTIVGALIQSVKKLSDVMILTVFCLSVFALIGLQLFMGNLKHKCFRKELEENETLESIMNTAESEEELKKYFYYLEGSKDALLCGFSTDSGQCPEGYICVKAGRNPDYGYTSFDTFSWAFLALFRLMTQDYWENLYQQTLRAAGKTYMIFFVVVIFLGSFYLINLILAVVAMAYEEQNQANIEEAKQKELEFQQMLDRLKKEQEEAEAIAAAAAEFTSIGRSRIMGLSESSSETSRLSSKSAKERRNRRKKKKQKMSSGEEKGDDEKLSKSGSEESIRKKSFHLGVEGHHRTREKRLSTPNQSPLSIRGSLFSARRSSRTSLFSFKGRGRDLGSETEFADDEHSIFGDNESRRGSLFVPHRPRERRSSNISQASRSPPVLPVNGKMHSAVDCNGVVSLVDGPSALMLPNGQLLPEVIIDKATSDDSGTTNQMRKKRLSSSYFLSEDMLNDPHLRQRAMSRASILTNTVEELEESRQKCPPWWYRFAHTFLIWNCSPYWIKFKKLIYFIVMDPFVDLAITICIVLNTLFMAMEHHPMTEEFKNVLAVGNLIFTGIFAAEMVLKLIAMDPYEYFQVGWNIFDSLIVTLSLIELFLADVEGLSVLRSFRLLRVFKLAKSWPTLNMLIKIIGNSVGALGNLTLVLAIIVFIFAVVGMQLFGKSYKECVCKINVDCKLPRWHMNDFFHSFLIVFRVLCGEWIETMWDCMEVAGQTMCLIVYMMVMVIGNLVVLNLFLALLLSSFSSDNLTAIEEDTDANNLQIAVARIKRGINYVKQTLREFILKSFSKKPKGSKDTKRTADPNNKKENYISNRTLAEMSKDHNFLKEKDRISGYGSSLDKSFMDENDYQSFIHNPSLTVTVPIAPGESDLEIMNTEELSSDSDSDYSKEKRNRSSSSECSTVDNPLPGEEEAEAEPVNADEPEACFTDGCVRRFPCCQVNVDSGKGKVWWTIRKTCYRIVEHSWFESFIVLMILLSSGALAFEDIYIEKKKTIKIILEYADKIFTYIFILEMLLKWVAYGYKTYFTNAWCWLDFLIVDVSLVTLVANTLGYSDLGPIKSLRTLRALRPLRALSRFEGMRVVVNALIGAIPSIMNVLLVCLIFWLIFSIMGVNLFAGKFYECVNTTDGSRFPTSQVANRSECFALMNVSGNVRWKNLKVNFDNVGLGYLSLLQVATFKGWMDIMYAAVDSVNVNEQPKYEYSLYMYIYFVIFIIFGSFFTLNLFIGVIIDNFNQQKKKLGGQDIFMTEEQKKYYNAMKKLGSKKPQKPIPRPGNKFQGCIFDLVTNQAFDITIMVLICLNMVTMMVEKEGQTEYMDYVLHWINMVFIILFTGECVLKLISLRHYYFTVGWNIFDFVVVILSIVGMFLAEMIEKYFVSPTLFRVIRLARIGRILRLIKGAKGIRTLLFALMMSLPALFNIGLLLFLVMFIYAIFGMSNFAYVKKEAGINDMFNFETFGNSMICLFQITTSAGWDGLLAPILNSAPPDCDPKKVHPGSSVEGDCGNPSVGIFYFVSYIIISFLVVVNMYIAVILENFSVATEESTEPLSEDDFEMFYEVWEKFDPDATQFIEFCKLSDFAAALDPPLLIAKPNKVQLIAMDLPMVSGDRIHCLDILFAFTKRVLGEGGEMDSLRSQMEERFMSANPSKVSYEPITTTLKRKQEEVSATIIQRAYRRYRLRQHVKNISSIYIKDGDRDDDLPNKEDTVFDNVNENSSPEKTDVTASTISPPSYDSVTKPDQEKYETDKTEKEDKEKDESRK

| IC50 [1] [nM] | IC50 [2] [nM] | IC50 [3] [nM] | microsomal CLint at 1 µM [4] [µL/min/mg] | Papp at 5 µM [5] [×10⁻⁶ cm/s] | microsomal CLint at 1 µM [6] [µL/min/mg] | CL free (Rattus norvegicus) [mL/min/kg] | pKa [7] | clearance [9] [mL/min/kg] | IC50 [10] [nM] | IC50 [11] [nM] | Structure (SMILES) | Ratio IC50 (Homo sapiens) | IC50 [8] [nM] |
| --- | --- | --- | --- | --- | --- | --- | --- | --- | --- | --- | --- | --- | --- |
| 4200 | 20 | 130 | – | – | – | – | – | – | – | – | Cn1nccc1-c1ccccc1Oc1ccc(S(=O)(=O)Nc2nccs2)cc1C#N | – | – |
| – | – | – | < 14 | 6.4 | 15 | – | – | – | – | – | N#Cc1cc(C(F)(F)F)ccc1N1CCOc2cc(S(=O)(=O)Nc3ncco3)ccc21 | – | – |
| – | – | – | < 14 | < 1 | 32 | – | – | – | – | – | N#Cc1cc(C(F)(F)F)ccc1N1CCOc2cc(S(=O)(=O)Nc3ccno3)ccc21 | – | – |
| 3000 | – | – | < 14 | 9.7 | < 14 | 120 | 5.8 | 2.83 | – | – | N#Cc1cc(C(F)(F)F)ccc1N1CCOc2cc(S(=O)(=O)Nc3ccncn3)ccc21 | 10 | 4600 |
| 880 | – | – | > 399 | 36 | 110 | – | – | – | 280 | – | COc1cc(F)ccc1N1CCOc2cc(S(=O)(=O)Nc3nccs3)ccc21 | > 100 | > 30000 |
| > 30000 | 100 | 4300 | – | 1.3 | – | 667 | – | 28.3 | 90 | – | O=S(=O)(Nc1ccncn1)c1ccc2c(-c3ccc(C(F)(F)F)cc3C3=CCNCC3)cccc2c1 | > 330 | > 30000 |
| 1100 | – | – | < 14 | 22 | < 14 | 517 | 7 | 5.5 | – | – | N#Cc1cc(C(F)(F)F)ccc1N1CCOc2cc(S(=O)(=O)Nc3nccs3)ccc21 | 8 | 1500 |
| 50 | 300 | 100 | 21 | 27 | 22 | – | – | – | 390 | 20 | N#Cc1cc(C(F)(F)F)ccc1N1CCOc2cc(S(=O)(=O)Nc3nccs3)c(Cl)cc21 | – | 610 |
| – | – | – | < 14 | 39 | 55 | – | – | – | – | – | N#Cc1cc(C(F)(F)F)ccc1N1CCOc2cc(S(=O)(=O)Nc3cscn3)ccc21 | – | – |
| > 30000 | – | – | – | 1 | – | 233 | – | 43.3 | – | – | O=S(=O)(Nc1ccncn1)c1ccc2c(c1)OCCN2c1ccc(C(F)(F)F)cc1C1=CCNCC1 | 11 | 1500 |
| 850 | – | – | 22 | 20 | 36 | 883 | – | 14 | 250 | – | COc1cc(C#N)ccc1N1CCOc2cc(S(=O)(=O)Nc3nccs3)ccc21 | 56 | 14000 |
| 1700 | – | – | < 14 | 38 | < 14 | – | – | – | – | – | N#Cc1cc(C(F)(F)F)ccc1N1CCOc2c1ccc(S(=O)(=O)Nc1nccs1)c2F | – | 2100 |
| 390 | – | – | 53 | – | 30 | 667 | – | – | – | – | COc1cc(C(F)(F)F)ccc1N1CCOc2cc(S(=O)(=O)Nc3nccs3)ccc21 | – | – |
| 1600 | – | – | 297 | 28 | 68 | – | – | – | – | – | COc1ccccc1N1CCOc2cc(S(=O)(=O)Nc3nccs3)ccc21 | > 79 | > 30000 |
| – | – | – | 34 | 1.6 | < 14 | 1180 | 3.8 | 10.7 | 90 | 21 | N#Cc1cc(C(F)(F)F)ccc1N1CCOc2cc(S(=O)(=O)Nc3ncns3)ccc21 | – | – |
| 560 | – | – | < 14 | 26 | < 14 | – | – | – | – | – | N#Cc1cc(C(F)(F)F)ccc1N1CCOc2cc(S(=O)(=O)Nc3nccs3)cc(F)c21 | – | 650 |
